# LMPTP block – LMPTP phosphatase inhibitors, primary screen, biochemical, fluorescence intensity, uHTS; Low molecular weight phosphotyrosine protein phosphatase (Homo sapiens), P24666; recombinant LMPTP-A, OMFP fluorogenic substrate; inhibition, % at 20 µM; 360,000 compounds, 0.22% hits; AID 651560, 2012;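 active = compounds that cut the enzyme signal by at least half of the control window in the single-dose screen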;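 note: plate controls were DMSO wells with enzyme plus substrate for no effect and substrate without enzyme for full effect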
# Target sequence (P24666 whole entry, looked up): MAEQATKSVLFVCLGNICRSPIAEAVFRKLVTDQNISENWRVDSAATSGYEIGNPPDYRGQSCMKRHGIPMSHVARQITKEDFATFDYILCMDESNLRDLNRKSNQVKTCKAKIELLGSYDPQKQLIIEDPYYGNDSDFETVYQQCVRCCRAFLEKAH
#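 Material: LMPTP-A; amount: 0.625 nM enzyme; doses: single 20 µM dose; times: reaction 50 min, room temperature, dark; technique: fluorescence intensity of OMFP turnover product; benchmarks: no-enzyme and uninhibited controls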
# STEP inh – STEP phosphatase inhibitors, primary screen, biochemical, fluorescence intensity, uHTS; inhibition, % at 20 µM; Tyrosine-protein phosphatase non-receptor type 5 (Homo sapiens), P54829; 360,000 compounds, 0.25% hits; recombinant STEP, OMFP fluorogenic substrate;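 active = inhibition at 20 µM, scaled per plate between control wells, above about 37%, limit read from the data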;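 note: 0% = DMSO with enzyme and substrate and 100% = substrate only without enzyme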
#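 Also added – OMFP at 25 µM · Test system – STEP tyrosine phosphatase · Technique – FITC-channel fluorescence of OMFP product · Schedule – 20 min at room temperature, dark · Evaluation – control-normalized % inhibition with plate pattern correction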
# SUMO1-SIM PPI – modulators of SUMO1 protein-protein interactions, primary screen, biochemical, uHTS. Small ubiquitin-related modifier 1 (Homo sapiens), P63165. SUMO1 binding to a labelled peptide, TR-FRET, 1 h. inhibition, % at 20 µM. 360,000 compounds, 0.33% hits. AID 602429, 2012; in the data active = inhibition above about 37%
# Target sequence (P63165 whole entry, looked up): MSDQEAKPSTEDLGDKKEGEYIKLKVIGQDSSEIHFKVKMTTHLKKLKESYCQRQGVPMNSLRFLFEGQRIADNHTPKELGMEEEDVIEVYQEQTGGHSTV
# NadD inh – inhibitors of S. aureus NadD, primary screen, biochemical, colorimetric, uHTS. purified NadD enzyme, colorimetric absorbance read-out. 360,000 compounds, 0.78% hits. Nicotinate-nucleotide adenylyltransferase NadD (Staphylococcus aureus N315). inhibition, % at 20 µM; in the data active = inhibition above about 26%
# Scp1 inh – Scp-1 phosphatase inhibitors, primary screen, biochemical, colorimetric, uHTS; 340,000 compounds, 0.88% hits; inhibition, % at 20 µM; Carboxy-terminal domain RNA polymerase II polypeptide A small phosphatase 1 (Homo …; Recombinant Scp1, phosphopeptide, malachite green phosphate absorbance; AID 493091, 2011;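 active = inhibition above about 50% at 20 µM, limit read from the data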;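 note: plate controls were DMSO wells with enzyme for no effect and wells lacking enzyme for full effect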
# Target sequence (Q9GZU7 76-261 limits assumed): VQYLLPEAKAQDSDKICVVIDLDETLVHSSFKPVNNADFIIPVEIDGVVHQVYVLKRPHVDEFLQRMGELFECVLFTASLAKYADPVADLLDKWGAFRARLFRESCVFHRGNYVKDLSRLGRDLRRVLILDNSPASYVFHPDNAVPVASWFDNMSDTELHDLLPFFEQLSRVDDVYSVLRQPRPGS
#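 Test system: SCP-1 phosphatase catalytic domain, residues 76-261; measured by: colorimetric phosphate reagent with accelerator and stabiliser, absorbance at 630 nm; timing: enzyme reaction 45 min at room temperature, colour 5 min, stabilisation 30 min; also added: Phosphorylated 17-residue peptide substrate; compound dosing: one concentration, 20 µM, with 1.0% DMSO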
# DNMT1 inh – human DNMT1 methyltransferase inhibitors, primary screen, biochemical, molecular beacon, fluorescence, HinP1I cleavage, uHTS. DNA (cytosine-5)-methyltransferase 1 (Homo sapiens), P26358. inhibition (reported as % activation of signal), % at 10 µM. 360,000 compounds, 0.83% hits; in the data active = inhibition above about 50%
# The depositor's hits bear a star; nt = not tested or not shown. Only some compounds are listed: those with a hit (about 2.4% of all), similar ones and a draw of the others.
SMILES,LMPTP block,STEP inh,SUMO1-SIM PPI,NadD inh,Scp1 inh,DNMT1 inh
CC(=O)c1ccc(OCCCC(=O)OCC(=O)Nc2ccc3[nH]c(=O)[nH]c3c2)cc1,-2,-2,76*,-2,-3,0
O=C(CC1SC(=O)NC1=O)Oc1ccc(/C=N/NC(=O)c2ccccc2O)cc1 (stereo not given),-2,0,4,-1,-6,3
O=C(CSc1nnc(CNC(=O)c2ccco2)o1)Nc1ccccc1C(F)(F)F,-1,-1,-2,0,-3,1
Cc1cc(N2CCOCC2)ccc1/C=C1\NC(=O)N(CC(=O)Nc2ccccc2C)C1=O,0,0,-14,3,-2,46
Cc1cc(C)cc(OCC(=O)Nc2ccc(N3CCCC3)cc2)c1,10,6,3,57*,2,65*
O=c1cc(-c2ccc(O)cc2)oc2ccc3ccccc3c12,9,1,8,5,23,9
O=C1/C(=C/c2ccccn2)SC(=S)N1c1ccc(O)cc1,-1,-1,-18,0,-20,-2
Cc1ccc(-c2ccc(/C=C3\SC(N4CCOCC4)=NC3=O)o2)cc1,3,7,-17,-5,5,-2
O=C1c2ccccc2C(=O)c2c(O)c(O)cc(O)c21,66*,24,36,14,76*,79*
COc1cc(/C=C2\SC(=Nc3ccc(Cl)c(C(=O)O)c3)NC2=O)c(Br)c(Br)c1O,-23,27,-21,70*,53*,27
Cc1nccn1CCCNC(=O)CC1C(=O)NCCN1Cc1ccc(F)cc1Cl (stereo not given),0,-2,-6,-2,1,0
Cc1ccc(S(=O)(=O)N2[C@@H](c3ccc(C(C)(C)C)cc3)C(C(=O)O)=CC[C@H]2c2ccc(Cl)c(Cl)c2)cc1,2,-1,43*,18,-14,37
CC(=O)c1ccccc1N(C(=O)Cn1nnc2ccccc21)C(C(=O)NCC1CCCO1)c1ccc(N2CCOCC2)cc1 (stereo not given),0,-2,6,-3,-11,1
COC(=O)/C(C#N)=C(/Nc1ccc(F)c(Cl)c1)C(F)(F)F,0,-1,-3,0,-4,-5
Cc1ccc(C(=O)OCC(=O)Nc2sccc2C(N)=O)cc1NC(=O)c1ccco1,16,-3,22,8,6,-3
Nc1nc(-c2ccco2)cs1,0,0,10,8,-6,-4
O=C1NC[C@H](Cc2ccccc2)N(C[C@H]2CCCN2C[C@H](Cc2ccccc2)N2C[C@H](Cc3ccccc3)N(CC3CCCCC3)C(=O)C2=O)C1=O,3,3,6,17,13,0
CC(C)Cc1ccc(C(=O)NCCOc2ccccc2)o1,-1,-2,-5,0,-4,3
Cc1cccc(NC(=O)CN2C(=O)N/C(=C/c3cc(C)n(C)c3C)C2=O)c1,3,-3,-6,30*,-2,-14
O=c1c(O)cccc2cc(O)c(O)c(O)c12,90*,98*,104*,17,73*,95*
COc1ccc(C(=O)COC(=O)C2CCC(=O)N2)cc1 (stereo not given),1,-2,-1,2,0,14
NC(CSC(c1ccccc1)(c1ccccc1)c1ccccc1)C(=O)O (stereo not given),1,6,1,22,2,52*
S=C(NCCCN1CCOCC1)Nc1ccc(Cl)cc1,-6,6,-1,-4,-8,-2
CCN1CCC(Nc2ccnc3cc(Cl)ccc23)CC1,-1,-6,18,-4,-2,4
Cn1c(N)c(N2CCCCC2)c(=O)n(CC(=O)Nc2ccc(Cl)c(Cl)c2)c1=O,-1,-2,56*,2,-3,-5
SMILES,LMPTP block,STEP inh,SUMO1-SIM PPI,NadD inh,Scp1 inh,DNMT1 inh
Cc1ccc(S(=O)(=O)NCc2ccccc2)cc1C(=O)N1CCCCCCC1,-9,0,-53,1,-8,-4
COc1cccc2sc(Nc3nc(-c4cc5ccccc5oc4=O)cs3)nc12,12,4,61*,23,11,-2
CCCCCOc1ccc(C2C(C(=O)c3ccc(C)o3)=C(O)C(=O)N2c2cc(C)on2)cc1 (stereo not given),50*,4,4,28,-22,12
O=C(COc1cc(Cl)c(Cl)cc1Cl)Nc1ccc([N+](=O)[O-])cc1Cl,-2,0,-6,-4,-4,0
Cc1sc2ncn(CC(=O)NCc3ccco3)c(=O)c2c1-c1ccccc1,-1,0,-3,0,-3,1
O=C(O)c1cccc(N2C(=O)/C(=C/c3ccc(SCc4ccc(Cl)cc4)o3)SC2=S)c1,49,16,70*,30,70*,84*
Cc1ccc(-n2sc3ccccc3c2=O)cc1,0,-3,2,-2,64*,5
Cc1coc2c1C(=O)C(=O)c1c-2ccc2c(C)cccc12,22,14,22,34*,38,95*
CCN(CC)S(=O)(=O)c1ccc(OC)c(NC(=O)c2cccc([N+](=O)[O-])c2C)c1,-2,3,-4,-6,-7,-1
O=C(N=Nc1c(O)[nH]c2ccccc12)c1cc(-c2cccs2)[nH]n1,39,13,60*,9,7,11
Nc1nn2c(-c3ccccc3)cc(=O)[nH]c2c1N=Nc1ccc(Br)cc1,56*,14,-3,77*,13,-31
COc1cccc2c1NC(C(=O)O)C1CC=CC21 (stereo not given),52*,70*,52*,30,74*,98*
COc1ccc(CN(C)C[C@@H]2OCc3cnnn3CCCC(=O)N([C@H](C)CO)C[C@H]2C)cc1,-3,-4,-2,0,nt,5
COc1ccc(/C=C2/NC(=O)CNC2=O)cc1,-1,0,-23,-21,-14,0
C[C@@H]1CC=C[C@H]2[C@H]1C(=O)N(Cc1ccccc1)[C@H]2c1ccc(-c2ccc(N(C)C)cc2)cc1F,8,5,-24,10,12,-5
O=C(O)c1cc(-c2ccc(/C=C3/SC(=S)N(Cc4ccccc4)C3=O)o2)ccc1Cl,71*,-22,36,20,57*,83*
Cc1ccccc1Nc1nc(Nc2ccccc2C)nc(SC2=NCCS2)n1,2,1,-5,9,8,-9
CCn1c(SC(C)C(=O)O)nc2sc3c(c2c1=O)CCC3 (stereo not given),15,10,13,3,78*,90*
